In ChEMBL document CHEMBL4715736, “Identification of anticancer agents based on the thieno[2,3-b]pyridine and 1H-pyrazole molecular scaffolds” (2016):

Legend:
Assay type in all cases: functional
[1] = test system: OVCAR-4; assay: Growth inhibition of human OVCAR-4 cells assessed as cell growth at 0.01 uM incubated for 48 hrs by sulforhodamine B assay relative to control; settings: read-out: Activity
[2] = test system: A498; assay: Growth inhibition of human A498 cells assessed as cell growth at 0.01 uM incubated for 48 hrs by sulforhodamine B assay relative to control; settings: read-out: Activity
How it was run: (§1)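 NCI Developmental Therapeutics Program NCI60 panel. Compounds that were active in the 10 µM one-dose screen went on to dose–response testing. Growth at each concentration is expressed relative to untreated control (100%). GI50 (concentration giving 50% of maximal inhibition of proliferation) and TGI (concentration giving total growth inhibition) were derived from the curves.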

[3] = test system: COLO 205; assay: Growth inhibition of human COLO 205 cells assessed as cell growth at 0.1 uM incubated for 48 hrs by sulforhodamine B assay relative to control; settings: read-out: Activity; how it was run: as §1
[4] = test system: HT-29; assay: Growth inhibition of human HT-29 cells incubated for 48 hrs by sulforhodamine B assay
How it was run: (§2)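 NCI60 panel at the NCI Developmental Therapeutics Program. Only compounds active in the 10 µM screen went to dose-response testing. GI50, the concentration giving 50% of maximal inhibition of proliferation, and TGI, the concentration giving total growth inhibition, were derived from the dose-response curves.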

[5] = test system: HCC 2998; assay: Growth inhibition of human HCC 2998 cells incubated for 48 hrs by sulforhodamine B assay; settings: for CC50: read-out: LC50 (the source's name)
[6] = test system: NCI/ADR-RES; assay: Growth inhibition of human NCI/ADR-RES cells assessed as cell growth at 1 uM incubated for 48 hrs by sulforhodamine B assay relative to control; settings: read-out: Activity
[7] = test system: SF-268; assay: Growth inhibition of human SF-268 cells assessed as cell growth at 0.01 uM incubated for 48 hrs by sulforhodamine B assay relative to control; settings: read-out: Activity
[8] = test system: SN12C; assay: Growth inhibition of human SN12C cells assessed as cell growth at 1 uM incubated for 48 hrs by sulforhodamine B assay relative to control; settings: read-out: Activity
[9] = test system: NCI-H226; assay: Growth inhibition of human NCI-H226 cells assessed as cell growth at 0.1 uM incubated for 48 hrs by sulforhodamine B assay relative to control; settings: read-out: Activity
[10] = test system: NCI-H460; assay: Growth inhibition of human NCI-H460 cells incubated for 48 hrs by sulforhodamine B assay; how it was run: as §2
[11] = test system: HT-29; assay: Growth inhibition of human HT-29 cells assessed as cell growth at 1 uM incubated for 48 hrs by sulforhodamine B assay relative to control; settings: read-out: Activity
[12] = test system: HOP-92; assay: Growth inhibition of human HOP-92 cells assessed as cell growth at 1 uM incubated for 48 hrs by sulforhodamine B assay relative to control; settings: read-out: Activity
[13] = test system: SF-268; assay: Growth inhibition of human SF-268 cells incubated for 48 hrs by sulforhodamine B assay
How it was run: (§3)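 NCI DTP 60-line human tumour panel. Dose-response curves were run only for ligands active in the initial 10 µM screen. GI50 (concentration giving 50% of maximal inhibition of proliferation) and TGI (concentration giving total growth inhibition) were derived from these curves.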

[14] = test system: M14; assay: Growth inhibition of human M14 cells assessed as cell growth at 100 uM incubated for 48 hrs by sulforhodamine B assay relative to control; settings: read-out: Activity
[15] = test system: COLO 205; assay: Growth inhibition of human COLO 205 cells assessed as cell growth at 0.01 uM incubated for 48 hrs by sulforhodamine B assay relative to control; settings: read-out: Activity; how it was run: as §1
[16] = test system: U-251; assay: Growth inhibition of human U-251 cells assessed as cell growth at 100 uM incubated for 48 hrs by sulforhodamine B assay relative to control; settings: read-out: Activity
[17] = test system: OVCAR-8; assay: Growth inhibition of human OVCAR-8 cells assessed as cell growth at 0.1 uM incubated for 48 hrs by sulforhodamine B assay relative to control; settings: read-out: Activity
[18] = test system: LOX IMVI; assay: Growth inhibition of human LOX IMVI cells assessed as cell growth at 100 uM incubated for 48 hrs by sulforhodamine B assay relative to control; settings: read-out: Activity
[19] = test system: KM12; assay: Growth inhibition of human KM12 cells assessed as cell growth at 1 uM incubated for 48 hrs by sulforhodamine B assay relative to control; settings: read-out: Activity
[20] = test system: A549; assay: Growth inhibition of human A549/ATCC cells assessed as cell growth at 0.1 uM incubated for 48 hrs by sulforhodamine B assay relative to control; settings: read-out: Activity; how it was run: as §1
[21] = test system: SR; assay: Growth inhibition of human SR cells incubated for 48 hrs by sulforhodamine B assay; how it was run: as §3
[22] = test system: OVCAR-3; assay: Growth inhibition of human OVCAR-3 cells incubated for 48 hrs by sulforhodamine B assay; settings: for CC50: read-out: LC50 (the source's name); how it was run: as §3
[23] = test system: U-251; assay: Growth inhibition of human U-251 cells incubated for 48 hrs by sulforhodamine B assay; how it was run: as §3
[24] = test system: SK-MEL-28; assay: Growth inhibition of human SK-MEL-28 cells assessed as cell growth at 0.1 uM incubated for 48 hrs by sulforhodamine B assay relative to control; settings: read-out: Activity
[25] = test system: HCT-116; assay: Growth inhibition of human HCT-116 cells assessed as cell growth at 100 uM incubated for 48 hrs by sulforhodamine B assay relative to control; settings: read-out: Activity
[26] = test system: MDA-MB-435; assay: Growth inhibition of human MDA-MB-435 cells assessed as cell growth at 100 uM incubated for 48 hrs by sulforhodamine B assay relative to control; settings: read-out: Activity
[27] = test system: TK-10; assay: Growth inhibition of human TK-10 cells assessed as cell growth at 100 uM incubated for 48 hrs by sulforhodamine B assay relative to control; settings: read-out: Activity
[28] = test system: RPMI-8226; assay: Growth inhibition of human RPMI-8226 cells incubated for 48 hrs by sulforhodamine B assay; how it was run: as §3
[29] = test system: OVCAR-5; assay: Growth inhibition of human OVCAR-5 cells assessed as cell growth at 1 uM incubated for 48 hrs by sulforhodamine B assay relative to control; settings: read-out: Activity
[30] = test system: SF-295; assay: Growth inhibition of human SF-295 cells assessed as cell growth at 0.1 uM incubated for 48 hrs by sulforhodamine B assay relative to control; settings: read-out: Activity
[31] = test system: U-251; assay: Growth inhibition of human U-251 cells assessed as cell growth at 1 uM incubated for 48 hrs by sulforhodamine B assay relative to control; settings: read-out: Activity
[32] = test system: NCI-H460; assay: Growth inhibition of human NCI-H460 cells assessed as cell growth at 0.01 uM incubated for 48 hrs by sulforhodamine B assay relative to control; settings: read-out: Activity
[33] = test system: BT-549; assay: Growth inhibition of human BT-549 cells assessed as cell growth at 1 uM incubated for 48 hrs by sulforhodamine B assay relative to control; settings: read-out: Activity
[34] = test system: NCI-H522; assay: Growth inhibition of human NCI-H522 cells assessed as cell growth at 100 uM incubated for 48 hrs by sulforhodamine B assay relative to control; settings: read-out: Activity
[35] = test system: OVCAR-5; assay: Growth inhibition of human OVCAR-5 cells assessed as cell growth at 0.1 uM incubated for 48 hrs by sulforhodamine B assay relative to control; settings: read-out: Activity

Q: Which results are given for `COc1cccc(NC(=O)c2sc3nc4c(cc3c2N)CN(Cc2ccccc2)CC4)c1`?
A: growth at 0.01 µM [1]: 86%; growth at 0.01 µM [2]: 94%; growth at 0.1 µM [3]: 98%; GI50 [4]: 3.75 µM; LC50 [4]: 56.2 µM; TGI [4]: 15.2 µM; GI50 [5]: 9.13 µM; TGI [5]: > 100 µM; CC50 [5]: > 100 µM; growth at 1 µM [6]: 63%; growth at 0.01 µM [7]: 99%; growth at 1 µM [8]: 85%; growth at 0.1 µM [9]: 87%; GI50 [10]: 4.18 µM; LC50 [10]: > 100 µM; TGI [10]: 30.9 µM; growth at 1 µM [11]: 96%; growth at 1 µM [12]: 64%; GI50 [13]: 3.66 µM; LC50 (concentration killing 50% of cells) [13]: > 100 µM; TGI [13]: 207 µM; growth at 100 µM [14]: -4%; growth at 0.01 µM [15]: 92%; growth at 100 µM [16]: -54%; growth at 0.1 µM [17]: 100%; growth at 100 µM [18]: -15%; growth at 1 µM [19]: 64%; growth at 0.1 µM [20]: 93%; GI50 [21]: 0.453 µM; LC50 [21]: > 100 µM; TGI [21]: 47.7 µM; GI50 [22]: 7.53 µM; TGI [22]: 26.9 µM; CC50 [22]: 79.8 µM; GI50 [23]: 2.74 µM; LC50 (concentration killing 50% of cells) [23]: 88.7 µM; TGI [23]: 19.2 µM; growth at 0.1 µM [24]: 99%; growth at 100 µM [25]: 2%; growth at 100 µM [26]: -74%; growth at 100 µM [27]: -55%; GI50 [28]: 38.9 µM; LC50 [28]: > 100 µM; TGI [28]: > 100 µM; growth at 1 µM [29]: 95%; growth at 0.1 µM [30]: 90%; growth at 1 µM [31]: 72%; growth at 0.01 µM [32]: 101%; growth at 1 µM [33]: 72%; growth at 100 µM [34]: 1%; growth at 0.1 µM [35]: 95%

Q: Which results are given for `Cc1ccc(NC(=O)c2sc3nc4c(cc3c2N)C(=O)CCC4)cc1C`?
A: growth at 0.01 µM [1]: 94%; growth at 0.01 µM [2]: 89%; growth at 0.1 µM [3]: 98%; GI50 [4]: 0.399 µM; LC50 [4]: > 100 µM; TGI [4]: ≥ 100 µM; GI50 [5]: 1.4 µM; TGI [5]: > 100 µM; CC50 [5]: > 100 µM; growth at 1 µM [6]: 39%; growth at 0.01 µM [7]: 95%; growth at 1 µM [8]: 41%; growth at 0.1 µM [9]: 88%; GI50 [10]: 0.374 µM; LC50 [10]: > 100 µM; TGI [10]: ≥ 100 µM; growth at 1 µM [11]: 14%; growth at 1 µM [12]: 29%; GI50 [13]: 3.07 µM; LC50 (concentration killing 50% of cells) [13]: > 100 µM; TGI [13]: > 100 µM; growth at 100 µM [14]: 4%; growth at 0.01 µM [15]: 101%; growth at 100 µM [16]: -9%; growth at 0.1 µM [17]: 100%; growth at 100 µM [18]: 20%; growth at 1 µM [19]: 24%; growth at 0.1 µM [20]: 98%; GI50 [21]: 0.499 µM; LC50 [21]: > 100 µM; TGI [21]: 26.8 µM; GI50 [22]: 0.343 µM; TGI [22]: 1.4 µM; CC50 [22]: > 100 µM; GI50 [23]: 0.68 µM; LC50 (concentration killing 50% of cells) [23]: > 100 µM; TGI [23]: ≥ 100 µM; growth at 0.1 µM [24]: 87%; growth at 100 µM [25]: 8%; growth at 100 µM [26]: -46%; growth at 100 µM [27]: 47%; GI50 [28]: 1.43 µM; LC50 [28]: > 100 µM; growth at 1 µM [29]: 66%; growth at 0.1 µM [30]: 85%; growth at 1 µM [31]: 42%; growth at 0.01 µM [32]: 102%; growth at 1 µM [33]: 49%; growth at 100 µM [34]: -13%; growth at 0.1 µM [35]: 87%
